Most compounds without a hit are left out; they make up all but 3.4% or so of the library.
TAAR1 ag: human TAAR1 agonists, primary screen, Fluo-8 calcium fluorescence, CHO RD-HGA16 cells; Trace amine-associated receptor 1 (Homo sapiens), Q96RJ0; vehicle wells 0%, saturating PEA agonist 100%; activation, % at 3 µM; 0.99% of 360,000 active; AID 624467, 2012;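 active = activation above the mean activation of all test compounds in the run plus 3 SD, cut at about 38% in these data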
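test system = CHO RD-HGA16 cells carrying human TAAR1 plus Gα16 | schedule = 17-24 h seeding, 75 min 37 °C dye, 30 min RT | compound dosing = 3 µM single concentration | control set = DMSO and PEA EC100 | replicates = n 1 | signal = Fluo-8 fluorescence, 5 s baseline then 140 s kinetic read | measure = percent activation vs PEA EC100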
M1 antag: human M1 muscarinic receptor antagonists, primary screen, CHO-K1 cells, Fluo-8 calcium fluorescence, 1536-well; Muscarinic acetylcholine receptor M1 (Homo sapiens), P11229; inhibition, % at 3 µM; CHO-K1 hM1, ACh EC80 antagonist; AID 588852, 2011; 1.3% of 360,000 active;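 active = percent inhibition above its own plate's cutoff, namely the mean of that plate's compound wells plus 3 SD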;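 note: peak over basal fluorescence ratio during 140 s after agonist addition; 0% = ACh EC80 plus DMSO and 100% = DMSO alone without agonist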
Target sequence (P11229 whole entry, looked up): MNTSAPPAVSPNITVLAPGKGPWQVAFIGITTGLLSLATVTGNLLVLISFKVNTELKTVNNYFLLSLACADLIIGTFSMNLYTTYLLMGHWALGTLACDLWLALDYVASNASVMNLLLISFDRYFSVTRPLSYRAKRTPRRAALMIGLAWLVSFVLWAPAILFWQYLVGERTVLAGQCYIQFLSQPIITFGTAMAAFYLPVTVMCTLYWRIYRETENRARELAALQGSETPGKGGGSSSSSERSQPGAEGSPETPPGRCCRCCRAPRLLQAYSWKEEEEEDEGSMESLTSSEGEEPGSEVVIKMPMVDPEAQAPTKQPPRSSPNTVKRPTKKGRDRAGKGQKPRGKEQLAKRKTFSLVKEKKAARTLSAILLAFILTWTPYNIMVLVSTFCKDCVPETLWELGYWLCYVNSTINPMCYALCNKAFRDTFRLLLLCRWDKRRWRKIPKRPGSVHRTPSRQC
CHRM1 agonist: human M1 muscarinic receptor agonists, primary screen, Fluo-8 calcium fluorescence, CHO-K1 cells, HTS; Muscarinic acetylcholine receptor M1 (Homo sapiens), P11229; CHO-K1 hM1, agonist mode; 0% DMSO, 100% acetylcholine EC100; activation, % at 3 µM; 0.33% of 360,000 active; AID 588814, 2011;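 active = activation above the run's mean compound activation plus 3 SD, cut at about 16% in these data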;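 note: peak over basal fluorescence ratio within a 140 s kinetic read after compound addition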
M1 PAM: human M1 muscarinic receptor positive allosteric modulators, primary screen, CHO-K1 cells, Fluo-8 calcium fluorescence, 1536-well; CHO-K1 hM1, ACh EC20; 0% = ACh EC20, 100% = maximal ACh; Muscarinic acetylcholine receptor M1 (Homo sapiens), P11229; AID 588819, 2011; 0.088% of 360,000 active; activation, % at 3 µM; in the data active = activation above about 19%, passing the limit was not always enough
TAAR1 antagonist: human TAAR1 antagonists, primary screen, Fluo-8 calcium fluorescence, CHO RD-HGA16 cells; Trace amine-associated receptor 1 (Homo sapiens), Q96RJ0; antagonist; inhibition, % at 3 µM; 1.5% of 360,000 active;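 active = inhibition above a per-plate cutoff, the mean inhibition of test compounds on that plate plus 3 SD, cut at about 49% in these data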;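 note: 0% = DMSO plus EC80 beta-PEA response and 100% = DMSO alone without agonist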
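Assay system: CHO-derived RD-HGA16 cells stably expressing human TAAR1 plus Gα16. Timing: 140 s kinetic read after compound, 140 s after agonist. Technique: kinetic Fluo-8 calcium fluorescence measurement. Measure: % inhibition of agonist calcium response.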
* marks the source's active call; other numbers are inactive results; · = not tested or not shown.

SMILES	TAAR1 ag	M1 antag	CHRM1 agonist	M1 PAM	TAAR1 antagonist
CC[n+]1c(/C=C/C=C/c2ccc(N(C)C)cc2)sc2ccccc21	1	69*	3	-23	-5
CCn1cc(CN2CCCC(C(=O)c3cccc(OC)c3)C2)c(C)n1 (stereo not given)	5	50*	-13	-34	0
OCC[N+]12CCC(CC1)C(C(O)(c1ccccc1)c1ccccc1)C2 (stereo not given)	1	30	-9	-17	-5
Clc1ccc(C[n+]2c(-c3ccccc3)cc(-c3ccccc3)cc2-c2ccccc2)cc1	9	36*	-6	-14	21
O=C1NC(=S)N(c2ccc(Br)cc2)C(=O)/C1=C/N1CCN(C(=O)c2ccco2)CC1	32	-1	-9	9	11
O=c1[nH]c(=O)n(-c2ccccc2)c(O)c1/C=C/C=Nc1ccccc1	13	-1	-1	3	6
CCOP(=O)(OCC)c1ccc(OP(=O)(c2cccc([N+](=O)[O-])c2)c2cccc([N+](=O)[O-])c2)cc1	5	-12	-2	8	-17
CCCn1ncc(CN2CCCC(C(=O)c3cccc(OC)c3)C2)c1C (stereo not given)	4	94*	-14	-34	0
Cc1ccccc1NC(=NCCCN1CC1)Nc1ccccc1C	0	25	-9	-16	-23
CSc1ccc(C(=O)C2CCCN(Cc3cnc(SC)nc3)C2)cc1 (stereo not given)	1	-1	-10	-11	10
O=C(NC1CCCCC1)N1Cc2cc(N3CCOCC3)ccc2-n2nncc2C1	3	-7	-3	6	-14
CN1OC[C@@H]2CN[C@H](c3ccccc3Br)C[C@@H]21	2	-1	-5	0	-5
O=C1NC(=S)N(c2ccccc2)C(=O)/C1=C/c1ccco1	2	-4	1	-1	8
CC(=O)O[C@H]1CC[C@@]2(C)[C@H](C1)C(=O)C[C@H]1[C@@H]3CC[C@@H]4[C@@H](CN5C[C@@H](C)CC[C@H]5[C@@]4(C)O)[C@@H]3C[C@@H]12	-2	100*	-12	-33	-2
CCC(=NCCc1c[nH]c2ccccc12)c1c(O)n(C)c(=O)n(C)c1=O	13	26*	3	-15	50*
CCc1cc(OC)c(CCN)cc1OC	23	·	·	·	9
O=C(Nc1cccc(Cl)c1)N1C[C@H]2C[C@@H](C1)c1cccc(=O)n1C2	2	4	-4	0	-45
CCOC(=O)[C@]12Cc3cc(C)ccc3[C@H]1N(C1CCCCC1)C(=O)c1cc(OC)ccc12	3	·	·	·	-50
Cc1ccc2nc(N3CCC(C(=O)N4CCC5(CC4)OCCO5)CC3)sc2c1	1	1	-6	-1	-20
CN(C)c1ccc(/C=C/C=C/c2sc3ccccc3[n+]2C)cc1	-1	14	-4	5	2
COc1cc(C(O)CN)ccc1O (stereo not given)	21	-27	-3	-1	-8
O=C(c1cccc2ccccc12)C1CCCN(Cc2ccon2)C1 (stereo not given)	-1	-7	-3	3	-17
O=c1[nH]c(=O)n(C2CCCCC2)c(O)c1/C=C/C=Nc1ccccc1	39*	1	18*	-2	43
CCn1ccnc1CN1CCCC(C(=O)c2ccc(SC)cc2)C1 (stereo not given)	6	77*	-9	-26	-1
C[C@H]1CC[C@@H]2N(C1)C[C@H]1[C@@H]3C[C@H]4[C@@H](CC(=O)[C@H]5C[C@@H](O)CC[C@@]54C)[C@@H]3CC[C@H]1[C@]2(C)O	6	86*	-10	-28	-4
SMILES	TAAR1 ag	M1 antag	CHRM1 agonist	M1 PAM	TAAR1 antagonist
CCOC(=O)[C@]12Cc3cc(C)ccc3[C@H]1N(C(C)C)C(=O)c1ccccc12	0	·	·	·	-39
c1ccc(C(OCCN2CCNCC2)c2ccccc2)cc1	8	70*	-6	-20	13
CCCCCN1C(=O)c2ccccc2[C@@]2(C(=O)OCC)Cc3cc(OC)ccc3[C@@H]12	0	·	·	·	-17
O=C(NCCN1CCC2(CC1)C(=O)NCN2c1ccccc1)c1ccccc1C(F)(F)F	-1	·	·	·	-3
CN1CC(C(=O)c2ccc(F)cc2)C(c2c(F)cccc2Cl)C1 (stereo not given)	2	-2	-6	5	0
CCc1ccc2nc(N3CCC(C(=O)N4CCC5(CC4)OCCO5)CC3)sc2c1	3	41*	-8	-26	-6
Cc1cccc(OP(=O)(Oc2ccccc2)OC(c2ccccc2)C(F)(F)F)c1 (stereo not given)	1	10	-6	-16	51*
O=C(c1ccc(C(F)(F)F)cc1)C1CCCN(Cc2ccc(CO)o2)C1 (stereo not given)	0	61*	-7	-26	-15
COC(=O)C1=C(c2ccc(OCc3ccccc3)cc2)C[C@@H]2CC[C@H]1N2C	7	34*	-10	-28	2
Cc1cc(-c2ccccc2)cc(-c2ccccc2)[n+]1CCc1ccccc1	2	60*	-10	-25	22
C=C1N2CCC(CC2)C1(O)c1ccc(C)c(C)c1 (stereo not given)	13	72*	-4	-22	-20
CC1OC(C[N+](C)(C)C)CC1O (stereo not given)	2	88*	114*	-13	-15
C[C@H]1COc2cc(N3CCN(C)CC3)ccc2S(=O)(=O)N1	2	·	·	·	-10
Cc1ccc(-n2c(O)c(/C=C/C=Nc3ccccc3)c(=O)[nH]c2=O)cc1	4	10	-2	0	15
CC1CC(OC(=O)c2ccccc2)CC(C)N1C (stereo not given)	2	42*	-11	-26	-32
NCCc1ccccc1	92*	-5	-2	3	81*
CC(=NCCc1ccccc1)c1c(O)[nH]c(=O)[nH]c1=O	26	-18	-7	15	-23
CC(C)S(=O)(=O)N1Cc2ccccc2-n2nncc2C1	0	47*	-11	-28	16
C[C@]12CCC3C(CC[C@H]4[C@@H](O)[C@H](O)CC[C@]34C)C1CCC2=O (stereo not given in full)	4	-13	-2	9	11
Cc1ncc(CN2CCCC(C(=O)c3ccc(C(C)(C)C)cc3)C2)s1 (stereo not given)	4	87*	-10	-30	16
O=C(c1cccc2ccccc12)C1CCCN(C2CCC2)C1 (stereo not given)	5	26*	16*	-14	-5
CC(C)C(CN1CCC(C)(c2cccc(O)c2)[C@@H](C)C1)NC(=O)C1Cc2ccc(O)cc2CN1 (stereo not given in full)	2	·	·	·	1
CC(CC(C#N)(c1ccccc1)c1ccccc1)N(C)C (stereo not given)	4	102*	-14	-35	13
CC[n+]1c(/C=C/N(C)c2ccccc2)sc2ccc(Cl)cc21	3	64*	-7	-33	5
